Test system: Rattus norvegicus
Assay: Antiinflammatory activity in albino rat assessed as inhibition of carrageenan-induced paw edema at 50 mg/kg, po administered 1 hr prior to carrageenan-challenge measured after 0.5 hrs
Format: functional
Settings: not given
How it was run: (§1)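 Adult albino rats of both sexes (120–150 g), pre-hydrated with 3 ml water by gavage, five per group. Test agents suspended in distilled water with a few drops of Tween 80, given orally 1 h before sub-plantar injection of 50 µl 1% carrageenan into the right hind paw. Dial-gauge paw thickness taken at 0.5, 1, 2 and 3 h, with the left paw as reference. % inhibition = (Wc−Wt)/Wc × 100 against saline/Tween 80 controls.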

SMILES	inhibition in vivo at 50 mg/kg
O=C([O-])Cc1ccccc1Nc1c(Cl)cccc1Cl.[Na+] [DICLOFENAC SODIUM]	76.9%

Test system: Rattus norvegicus
Assay: Antiinflammatory activity in albino rat assessed as inhibition of carrageenan-induced paw edema at 50 mg/kg, po administered 1 hr prior to carrageenan-challenge measured after 1 hr
Format: functional
Settings: not given
How it was run: as §1

SMILES	inhibition in vivo at 50 mg/kg
O=C([O-])Cc1ccccc1Nc1c(Cl)cccc1Cl.[Na+] [DICLOFENAC SODIUM]	83.6%

Test system: Rattus norvegicus
Assay: Antiinflammatory activity in albino rat assessed as inhibition of carrageenan-induced paw edema at 100 mg/kg, po administered 1 hr prior to carrageenan-challenge measured after 3 hrs
Format: functional
Settings: not given
How it was run: as §1

SMILES	inhibition in vivo at 100 mg/kg
N#Cc1c(Cl)nc(SCC(=O)Nn2c(COc3ccc(Cl)cc3Cl)nc3ccccc3c2=O)nc1-c1ccc(O)cc1	73.7%
N#Cc1c(Cl)nc(SCC(=O)Nn2c(COc3ccc(Cl)cc3Cl)nc3ccccc3c2=O)nc1-c1ccccc1	68.4%
N#Cc1c(-c2ccc(O)cc2)nc(SCC(=O)Nn2c(COc3ccc(Cl)cc3Cl)nc3ccccc3c2=O)[nH]c1=O	68.4%
Cn1c(SCC(=O)Nn2c(COc3ccc(Cl)cc3Cl)nc3ccccc3c2=O)nc(-c2ccc(Cl)cc2)c(C#N)c1=O	73.7%
Cn1c(SCC(=O)Nn2c(COc3ccc(Cl)cc3Cl)nc3ccccc3c2=O)nc(-c2ccccc2)c(C#N)c1=O	59.6%
N#Cc1c(-c2ccc(O)cc2)nc(SCC(=O)Nn2c(COc3ccc(Cl)cc3Cl)nc3ccccc3c2=O)n(Cc2ccccc2)c1=O	61.4%
O=C([O-])Cc1ccccc1Nc1c(Cl)cccc1Cl.[Na+] [DICLOFENAC SODIUM]	91.2%

Test system: Rattus norvegicus
Assay: Antiinflammatory activity in po dosed albino rat assessed as inhibition of carrageenan-induced paw edema administered 1 hr prior to carrageenan-challenge measured after 3 hrs
Format: functional, organism-based
Settings: not given
How it was run: (§2)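 Carrageenan rat paw oedema (albino rats of both sexes, 120–150 g), oral dosing in Tween 80 suspension 1 h before 50 µl 1% carrageenan sub-plantar injection. Inhibition read at 3 h over a three-dose series (50, 100, 200 mg/kg for test agents; 20, 50, 100 mg/kg for diclofenac sodium). IC50 given in mg/kg and µmol/kg.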

IC50	SMILES
45.01 mg/kg	O=C([O-])Cc1ccccc1Nc1c(Cl)cccc1Cl.[Na+] [DICLOFENAC SODIUM]

Test system: Rattus norvegicus
Assay: Antiinflammatory activity in albino rat assessed as inhibition of carrageenan-induced paw edema at 50 mg/kg, po administered 1 hr prior to carrageenan-challenge measured after 3 hrs
Format: functional
Settings: not given
How it was run: as §1

SMILES	inhibition in vivo at 50 mg/kg
O=C([O-])Cc1ccccc1Nc1c(Cl)cccc1Cl.[Na+] [DICLOFENAC SODIUM]	87.3%

Test system: Rattus norvegicus
Assay: Antiinflammatory activity in albino rat assessed as inhibition of carrageenan-induced paw edema at 100 mg/kg, po administered 1 hr prior to carrageenan-challenge measured after 1 hr
Format: functional
Settings: not given
How it was run: as §1

SMILES	inhibition in vivo at 100 mg/kg
N#Cc1c(Cl)nc(SCC(=O)Nn2c(COc3ccc(Cl)cc3Cl)nc3ccccc3c2=O)nc1-c1ccc(O)cc1	72.7%
N#Cc1c(Cl)nc(SCC(=O)Nn2c(COc3ccc(Cl)cc3Cl)nc3ccccc3c2=O)nc1-c1ccccc1	60%
N#Cc1c(-c2ccc(O)cc2)nc(SCC(=O)Nn2c(COc3ccc(Cl)cc3Cl)nc3ccccc3c2=O)[nH]c1=O	63.6%
Cn1c(SCC(=O)Nn2c(COc3ccc(Cl)cc3Cl)nc3ccccc3c2=O)nc(-c2ccc(Cl)cc2)c(C#N)c1=O	76.4%
Cn1c(SCC(=O)Nn2c(COc3ccc(Cl)cc3Cl)nc3ccccc3c2=O)nc(-c2ccccc2)c(C#N)c1=O	54.5%
N#Cc1c(-c2ccc(O)cc2)nc(SCC(=O)Nn2c(COc3ccc(Cl)cc3Cl)nc3ccccc3c2=O)n(Cc2ccccc2)c1=O	54.5%

Test system: Rattus norvegicus
Assay: Antiinflammatory activity in albino rat assessed as inhibition of carrageenan-induced paw edema at 20 mg/kg, po administered 1 hr prior to carrageenan-challenge measured after 3 hrs
Format: functional
Settings: not given
How it was run: as §2

SMILES	inhibition in vivo at 20 mg/kg
O=C([O-])Cc1ccccc1Nc1c(Cl)cccc1Cl.[Na+] [DICLOFENAC SODIUM]	42.2%

Test system: Rattus norvegicus
Assay: Ulcerogenic activity in fasted albino rat assessed as ulcer index at 50 mg/kg po administered qd for 3 days measured on day 4
Format: toxicity, organism-based
Set-up: dose 50 mg/kg, route oral
Settings: in vivo, 72 h
How it was run: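 Albino rats of both sexes (120–150 g), five per group, fasted 20 h, then dosed orally in 1% Tween (test agents 100 mg/kg, celecoxib and diclofenac sodium 50 mg/kg). Feeding cycle: 2 h fast, 2 h feed, 20 h fast, repeated with doses on days 2 and 3. Ulcers scored 0–4. Ulcer index = %incidence/10 + mean ulcer number + mean severity.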

SMILES	UI
O=C([O-])Cc1ccccc1Nc1c(Cl)cccc1Cl.[Na+] [DICLOFENAC SODIUM]	17.02

Test system: Rattus norvegicus
Assay: Antiinflammatory activity in albino rat assessed as inhibition of carrageenan-induced paw edema at 100 mg/kg, po administered 1 hr prior to carrageenan-challenge measured after 0.5 hrs
Format: functional
Settings: not given
How it was run: as §1

SMILES	inhibition in vivo at 100 mg/kg
N#Cc1c(Cl)nc(SCC(=O)Nn2c(COc3ccc(Cl)cc3Cl)nc3ccccc3c2=O)nc1-c1ccc(O)cc1	67.3%
N#Cc1c(Cl)nc(SCC(=O)Nn2c(COc3ccc(Cl)cc3Cl)nc3ccccc3c2=O)nc1-c1ccccc1	53.9%
N#Cc1c(-c2ccc(O)cc2)nc(SCC(=O)Nn2c(COc3ccc(Cl)cc3Cl)nc3ccccc3c2=O)[nH]c1=O	61.5%
Cn1c(SCC(=O)Nn2c(COc3ccc(Cl)cc3Cl)nc3ccccc3c2=O)nc(-c2ccc(Cl)cc2)c(C#N)c1=O	80.8%
Cn1c(SCC(=O)Nn2c(COc3ccc(Cl)cc3Cl)nc3ccccc3c2=O)nc(-c2ccccc2)c(C#N)c1=O	51.9%
N#Cc1c(-c2ccc(O)cc2)nc(SCC(=O)Nn2c(COc3ccc(Cl)cc3Cl)nc3ccccc3c2=O)n(Cc2ccccc2)c1=O	51.9%

Test system: Rattus norvegicus
Assay: Antiinflammatory activity in albino rat assessed as inhibition of carrageenan-induced paw edema at 100 mg/kg, po administered 1 hr prior to carrageenan-challenge measured after 2 hrs
Format: functional
Settings: not given
How it was run: as §1

SMILES	inhibition in vivo at 100 mg/kg
N#Cc1c(Cl)nc(SCC(=O)Nn2c(COc3ccc(Cl)cc3Cl)nc3ccccc3c2=O)nc1-c1ccc(O)cc1	73.7%
N#Cc1c(Cl)nc(SCC(=O)Nn2c(COc3ccc(Cl)cc3Cl)nc3ccccc3c2=O)nc1-c1ccccc1	66.7%
N#Cc1c(-c2ccc(O)cc2)nc(SCC(=O)Nn2c(COc3ccc(Cl)cc3Cl)nc3ccccc3c2=O)[nH]c1=O	68.4%
Cn1c(SCC(=O)Nn2c(COc3ccc(Cl)cc3Cl)nc3ccccc3c2=O)nc(-c2ccc(Cl)cc2)c(C#N)c1=O	73.7%
Cn1c(SCC(=O)Nn2c(COc3ccc(Cl)cc3Cl)nc3ccccc3c2=O)nc(-c2ccccc2)c(C#N)c1=O	59.6%
N#Cc1c(-c2ccc(O)cc2)nc(SCC(=O)Nn2c(COc3ccc(Cl)cc3Cl)nc3ccccc3c2=O)n(Cc2ccccc2)c1=O	56.1%

Test system: Rattus norvegicus
Assay: Antiinflammatory activity in albino rat assessed as inhibition of carrageenan-induced paw edema at 50 mg/kg, po administered 1 hr prior to carrageenan-challenge measured after 2 hrs
Format: functional
Settings: not given
How it was run: as §1

SMILES	inhibition in vivo at 50 mg/kg
O=C([O-])Cc1ccccc1Nc1c(Cl)cccc1Cl.[Na+] [DICLOFENAC SODIUM]	87.7%
